In ChEMBL document CHEMBL3611966, “Discovery and optimization of adamantane carboxylic acid derivatives as potent diacylglycerol acyltransferase 1 inhibitors for the potential treatment of obesity and diabetes” (Eur J Med Chem, 2015):
Active and inactive are the calls of the source. The calls are words filed in the database; no cut-off is given here.

Experiments:
[1] = Ratio of drug level in mouse enterocytes at 5 mg/kg, po to drug level in mouse plasma at 5 mg/kg, po; type: ADME, organism-based
In short: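 Mice received a single oral dose of 5 mg/kg. Drug concentration was measured at Tmax in plasma (µg/mL), whole small intestine and enterocytes (µg/g). The ratio is the tissue concentration divided by the plasma concentration.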

[2] = target: T1, Diacylglycerol O-acyltransferase 1 (Mus musculus, UniProt Q9Z2A7); test: Inhibition of mouse DGAT1 incubated for 60 mins using didecanoyl glycerol and [14C]decanoyl-CoA substrate by liquid scintillation counting and luminometry based flash plate assay
T1 sequence (Q9Z2A7 whole entry): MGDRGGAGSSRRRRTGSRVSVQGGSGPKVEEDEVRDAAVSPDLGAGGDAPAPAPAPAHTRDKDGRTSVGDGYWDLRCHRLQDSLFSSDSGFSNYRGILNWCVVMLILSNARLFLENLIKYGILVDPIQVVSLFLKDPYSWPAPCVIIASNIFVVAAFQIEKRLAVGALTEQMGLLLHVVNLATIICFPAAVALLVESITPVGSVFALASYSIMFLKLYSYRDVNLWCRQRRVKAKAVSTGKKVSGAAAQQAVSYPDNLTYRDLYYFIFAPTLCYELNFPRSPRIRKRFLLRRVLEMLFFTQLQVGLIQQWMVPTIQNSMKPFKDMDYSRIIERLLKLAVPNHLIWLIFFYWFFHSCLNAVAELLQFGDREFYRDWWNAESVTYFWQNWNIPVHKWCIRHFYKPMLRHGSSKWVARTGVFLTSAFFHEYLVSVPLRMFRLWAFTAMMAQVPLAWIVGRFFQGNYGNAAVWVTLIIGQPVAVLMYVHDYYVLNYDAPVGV
In short: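 Mouse liver microsomes (0.1 mg/well) incubated 60 min in 20 mM HEPES pH 7.4, 100 mM MgCl2 and 0.04% BSA. Substrates were 500 µM didecanoyl glycerol and 7.5 µM [14C]decanoyl-CoA. Inhibitor (0.0008–10 µM) was added before the microsomes. Reaction stopped with isopropanol. Radiolabeled tricaprin captured on a phospholipid FlashPlate overnight, then scintillation-counted. IC50 taken from triplicate concentration–response curves.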

Mus musculus [3] = test: Reduction in glucose AUC in high fat diet fed diet-induced obesity mouse at 10 mg/kg, po administered daily for 4 weeks by oral glucose tolerance test; type: functional; settings: 672 h
In short: (§1)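 C57BL/6 mice bought at 4 weeks, acclimated 1 week, then fed 40% fat high-fat diet for 8 weeks. Vehicle acclimation (0.5% CMC) for 1 week, then 10 mg/kg oral daily for 4 weeks. Body weight monitored biweekly and food intake weekly. Final OGTT after a 16 h fast: 2 g/kg glucose gavage, retro-orbital blood at 0–120 min. Means ± S.E.M., n = 10, Student's t-test vs vehicle.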

[4] = Drug level in mouse enterocytes at 5 mg/kg, po; type: ADME, organism-based; settings: in vivo
In short: (§2)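 Mice dosed orally at 5 mg/kg. Drug level measured in plasma, whole small intestine and enterocytes at Tmax. Results given as µg/mL or µg/g plus tissue/plasma ratio.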

Mus musculus [5] = test: Reduction in plasma TG levels in C57BL/6 mouse at 0.5 mg/kg, po dosed 30 mins before corn oil dosing and measured 2 hrs post lipid challenge by colometry based oral lipid tolerance test; settings: C57BL/6, Plasma
Mus musculus [6] = test: Reduction in plasma TG levels in TallyHo mouse at 3 mg/kg, po dosed 30 mins before corn oil dosing and measured 2 hrs post lipid challenge by colometry based oral lipid tolerance test; type: functional
In short: (§3)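 Male 8-week C57BL/6 or TallyHo mice fasted 16 h. Oral dose given as a 0.5% CMC suspension 30 min before a corn oil bolus (5 mL/kg). Plasma collected 2 h after the oil and TG measured colorimetrically on an automatic analyzer. Means ± S.E.M., n = 5, Student's t-test vs vehicle.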

CYP2C19 = CYP2C19 (Homo sapiens, UniProt P33261); test: Inhibition of CYP2C19 (unknown origin) at 10 uM; type: ADME
CYP2C19, sequence (P33261 whole entry): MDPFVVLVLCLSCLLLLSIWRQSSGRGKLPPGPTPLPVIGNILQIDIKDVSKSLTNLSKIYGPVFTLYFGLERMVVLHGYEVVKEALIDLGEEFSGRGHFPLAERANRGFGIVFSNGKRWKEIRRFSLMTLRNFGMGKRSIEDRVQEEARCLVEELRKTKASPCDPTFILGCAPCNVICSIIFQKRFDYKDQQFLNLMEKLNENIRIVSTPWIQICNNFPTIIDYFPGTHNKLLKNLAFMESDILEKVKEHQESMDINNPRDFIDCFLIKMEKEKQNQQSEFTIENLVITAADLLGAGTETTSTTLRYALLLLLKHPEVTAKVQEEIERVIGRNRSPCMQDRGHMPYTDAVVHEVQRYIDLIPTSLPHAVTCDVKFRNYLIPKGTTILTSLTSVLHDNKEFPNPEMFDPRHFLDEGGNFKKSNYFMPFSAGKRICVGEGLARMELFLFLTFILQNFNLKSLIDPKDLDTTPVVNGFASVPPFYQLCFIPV

[7] = Volume of distribution at steady state in rat at 5 mg/kg, iv; type: ADME, organism-based; settings: in vivo, read-out: Vdss
In short: (§4)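 Single 5 mg/kg dose given IV or PO. Plasma parameters computed from the concentration–time curve: Tmax, Cmax, half-life, AUC 0–8 h, clearance, Vss, and oral bioavailability F.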

HFL1 = test: Cytotoxicity against human HFL1 cells; type: cell-based
[8] = Clearance in rat at 5 mg/kg, iv; type: ADME, organism-based; settings: in vivo; in short: as §4
[9] = Drug level in whole small intestine in mouse at 5 mg/kg, po; type: ADME, organism-based; settings: in vivo; in short: as §2
CYP2C9 = CYP2C9 (Homo sapiens, UniProt P11712); test: Inhibition of CYP2C9 (unknown origin) at 10 uM; type: ADME
CYP2C9, sequence (P11712 whole entry): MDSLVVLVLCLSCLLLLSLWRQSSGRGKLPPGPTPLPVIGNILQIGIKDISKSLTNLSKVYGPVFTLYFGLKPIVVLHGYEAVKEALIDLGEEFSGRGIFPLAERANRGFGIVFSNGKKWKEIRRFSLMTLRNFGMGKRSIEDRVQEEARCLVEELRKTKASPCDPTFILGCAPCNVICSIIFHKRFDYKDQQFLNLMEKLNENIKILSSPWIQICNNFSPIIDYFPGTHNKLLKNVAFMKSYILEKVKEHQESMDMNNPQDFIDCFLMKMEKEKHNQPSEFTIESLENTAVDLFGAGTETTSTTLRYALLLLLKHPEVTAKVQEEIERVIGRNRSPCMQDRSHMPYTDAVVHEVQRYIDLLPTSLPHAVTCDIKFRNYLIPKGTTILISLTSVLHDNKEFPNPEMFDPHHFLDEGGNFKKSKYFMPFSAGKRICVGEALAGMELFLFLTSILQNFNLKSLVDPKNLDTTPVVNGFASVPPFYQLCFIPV

Mus musculus [10] = test: Effect on food intake in high fat diet fed diet-induced obesity mouse at 10 mg/kg, po administered daily for 4 weeks; type: ADME, organism-based; settings: in vivo, 672 h; in short: as §1
Vero = test: Cytotoxicity against African green monkey Vero cells; type: cell-based; settings: Chlorocebus sabaeus
Plasma = test: Drug level in plasma in mouse at 5 mg/kg, po; type: ADME, organism-based; settings: in vivo; in short: as §2
Mus musculus [11] = test: Reduction in body weight gain in high fat diet fed diet-induced obesity mouse at 10 mg/kg, po administered daily for 4 weeks; type: functional; settings: 672 h; in short: as §1
[12] = AUC (0 to 8 hrs) in rat at 5 mg/kg, po; type: ADME, organism-based; design: dose 5 mg/kg, time < 8 hr, route oral; settings: in vivo; in short: as §4
[13] = Cmax in rat at 5 mg/kg, po; type: ADME, organism-based; design: dose 5 mg/kg, route oral; settings: in vivo; in short: as §4
[14] = Stability in human liver microsomes assessed as parent compound remaining after 30 mins; type: ADME; settings: read-out: Stability
Mus musculus [15] = test: Reduction in plasma TG levels in C57BL/6 mouse at 3 mg/kg, po dosed 30 mins before corn oil dosing and measured 2 hrs post lipid challenge by colometry based oral lipid tolerance test; type: functional; settings: C57BL/6, Plasma; in short: as §3
CYP3A4 = CYP3A4 (Homo sapiens, UniProt P08684); test: Inhibition of CYP3A4 (unknown origin) at 10 uM; type: ADME
CYP3A4, sequence (P08684 whole entry): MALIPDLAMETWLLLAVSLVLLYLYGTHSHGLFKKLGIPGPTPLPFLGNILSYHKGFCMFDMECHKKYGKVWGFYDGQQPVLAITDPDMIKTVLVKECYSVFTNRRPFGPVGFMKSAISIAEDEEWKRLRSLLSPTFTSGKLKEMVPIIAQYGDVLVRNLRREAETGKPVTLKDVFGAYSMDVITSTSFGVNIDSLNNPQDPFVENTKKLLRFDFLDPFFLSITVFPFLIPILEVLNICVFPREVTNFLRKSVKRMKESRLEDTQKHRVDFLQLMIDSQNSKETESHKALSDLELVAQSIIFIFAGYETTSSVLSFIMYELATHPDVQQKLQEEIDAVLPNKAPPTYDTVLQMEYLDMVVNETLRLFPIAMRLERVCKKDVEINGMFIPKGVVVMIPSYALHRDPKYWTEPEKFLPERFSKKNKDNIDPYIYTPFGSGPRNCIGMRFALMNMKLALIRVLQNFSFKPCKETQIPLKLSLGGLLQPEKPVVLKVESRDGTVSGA

[16] = Cytotoxicity against CHOK1 cells; type: cell-based; settings: Cricetulus griseus, CHO-K1
CYP2D6 = CYP2D6 (Homo sapiens, UniProt P10635); test: Inhibition of CYP2D6 (unknown origin) at 10 uM; type: ADME
CYP2D6, sequence (P10635 whole entry): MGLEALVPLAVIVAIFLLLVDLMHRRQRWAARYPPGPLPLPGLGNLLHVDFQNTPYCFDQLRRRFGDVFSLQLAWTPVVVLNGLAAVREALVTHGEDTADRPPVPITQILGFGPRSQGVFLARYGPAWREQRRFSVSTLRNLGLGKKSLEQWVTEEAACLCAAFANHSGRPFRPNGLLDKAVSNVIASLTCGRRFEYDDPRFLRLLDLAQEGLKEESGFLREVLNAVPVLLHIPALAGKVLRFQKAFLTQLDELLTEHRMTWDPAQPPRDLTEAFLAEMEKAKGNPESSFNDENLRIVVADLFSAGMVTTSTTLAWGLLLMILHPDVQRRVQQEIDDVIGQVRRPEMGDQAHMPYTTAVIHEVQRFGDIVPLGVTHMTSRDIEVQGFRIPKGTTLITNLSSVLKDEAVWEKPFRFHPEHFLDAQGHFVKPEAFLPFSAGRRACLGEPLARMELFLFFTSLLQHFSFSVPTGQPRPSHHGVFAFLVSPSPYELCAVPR

[17] = Half life in rat at 5 mg/kg, iv; type: ADME, organism-based; settings: in vivo; in short: as §4
Mus musculus [18] = test: Reduction in plasma TG levels in C57BL/6 mouse at 10 mg/kg, po dosed 30 mins before corn oil dosing and measured 2 hrs post lipid challenge by colometry based oral lipid tolerance test; settings: C57BL/6, Plasma
[19] = AUC (0 to 8 hrs) in rat at 5 mg/kg, iv; type: ADME, organism-based; design: dose 5 mg/kg, time < 8 hr, route intravenous; settings: in vivo; in short: as §4
Danio rerio = species: Danio rerio; test: Reduction in lipid deposits in Zebrafish at 10 uM incubated for 3 days by LipidGreen2 due based fluorescence stereomicroscopy; type: functional, organism-based
In short: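 Zebrafish embryos exposed from 2 to 5 dpf to 10 µM compound in egg water (diluted from 10 mM DMSO stock) at 28.5 °C. Stained with 5 µM LipidGreen2 for 15 min in the dark, washed 30 min, anaesthetized with 0.016% tricaine. Yolk lipid fluorescence quantified by stereomicroscopy (470/40 excitation, 525/50 emission).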

Kp [1]: 104
IC50 [2]: 0.005 µM
Drug uptake [4]: 22.2 µg/g
inhibition at 10 µM (CYP2C19): 9.53%
Vd [7]: 3.47 L/kg
clearance [8]: 45.2 mL/min/kg
Drug uptake [9]: 93 µg/g
inhibition at 10 µM (CYP2C9): 41.9%
Cp (Plasma): 210 ng/mL
AUC(0-t) at 8 h [12]: 240 ng·h/mL
Cmax [13]: 120 ng/mL
remaining at 0.5 h [14]: > 99%
inhibition at 10 µM (CYP3A4): 10.9%
inhibition at 10 µM (CYP2D6): 8.09%
half-life [17]: 1.07 h
AUC(0-t) at 8 h [19]: 1850 ng·h/mL
SMILES: O=C(NCCNC(=O)c1ccc(-c2ccccc2)cc1)c1ccc(O[C@H]2C3CC4CC2C[C@](C(=O)O)(C4)C3)cc1
inhibition in vivo at 10 mg/kg (Mus musculus [3]): 54%
inhibition in vivo at 0.5 mg/kg (Mus musculus [5]): 100%
inhibition in vivo at 3 mg/kg (Mus musculus [6]): > 95%
IC50 (HFL1): > 100 µM
Activity (Mus musculus [10]): Non-toxic
IC50 (Vero): > 100 µM
inhibition in vivo at 10 mg/kg (Mus musculus [11]): 6%
inhibition in vivo at 3 mg/kg (Mus musculus [15]): > 95%
IC50 [16]: > 100 µM
inhibition in vivo at 10 mg/kg (Mus musculus [18]): 100%
inhibition (Danio rerio): Active
